# Screening results (PubChem)
# Pf gamet viab – inhibitors of late stage P. falciparum gametocyte viability | P. falciparum stage V gametocytes, ATP luminescence, 24 h | AID 743093 | 150,000 tested, 0.065% active | inhibition, % at 10.9 µM;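 active = inhibition above the mean plus 3 SD of compounds within the control limits, set per campaign, cut at about 38% in these data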;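 note: 0% = DMSO wells and 100% = medium only without gametocytes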
# FLuc stim CS – firefly luciferase counter-screen for stimulation assays; P08659; ATPlite luciferase biochemical, luminescence, 10 min; 0 = ATP-free wells, 1 = DMSO control; activation factor at 10 µM; 200,000 tested, under 10 active;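 active = luciferase activation factor, scaled between plate controls, of at least 2 with compound at 10 µM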
# Target sequence (P08659 whole entry, looked up): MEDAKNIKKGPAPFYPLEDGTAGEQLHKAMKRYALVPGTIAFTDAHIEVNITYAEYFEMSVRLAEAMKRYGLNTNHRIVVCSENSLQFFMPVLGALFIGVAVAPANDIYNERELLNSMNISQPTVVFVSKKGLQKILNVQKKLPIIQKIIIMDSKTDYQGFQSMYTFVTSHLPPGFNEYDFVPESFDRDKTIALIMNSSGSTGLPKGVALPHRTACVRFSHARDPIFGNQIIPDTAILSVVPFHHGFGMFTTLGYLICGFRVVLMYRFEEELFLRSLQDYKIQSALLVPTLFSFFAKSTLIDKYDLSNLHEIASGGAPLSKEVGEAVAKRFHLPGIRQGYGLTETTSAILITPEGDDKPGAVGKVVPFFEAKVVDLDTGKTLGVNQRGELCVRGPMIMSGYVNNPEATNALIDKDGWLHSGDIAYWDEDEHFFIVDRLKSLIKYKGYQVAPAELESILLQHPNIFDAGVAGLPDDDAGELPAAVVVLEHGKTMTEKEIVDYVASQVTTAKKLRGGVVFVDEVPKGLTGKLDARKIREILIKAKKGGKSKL
#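 Assay system: Luciferase/luciferin detection reagent, cell-free biochemical luciferase assay / Also added: ATP substrate / Schedule: 10 min at ambient temperature / Measured by: luminescence measurement of luciferase light output / Benchmarks: low control with PBS replacing ATP, high control enzyme plus ATP without compound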
# APP 5'UTR act – APP 5'UTR luciferase reporter activation | SH-SY5Y APP 5'UTR luciferase reporter, luminescence; zero percent = DMSO vehicle wells | activation, % at 2 µM | 190,000 tested, 1% active | AID 1276;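 active = activation above a set limit, based on mean plus 3 SD of controls, cut at about 140% in these data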
# STAT1 act – activators of IFN-gamma induced STAT1 signaling; activation (% of control), % at 5.5 µM; 200,000 tested, 2.6% active; AID 932; NIH 3T3 STAT1-luciferase reporter, luminescence; 100% = IFN-gamma alone, no compound;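 active = activation above the screen-wide mean activation plus 3 SD, cut at about 130% in these data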;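 note: raw ratio to IFN-gamma control signal so 100% means no change and 0% no light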
# NF-kB expr up – compounds increasing NF-kB expression in human neuronal cells. NF-kB reporter expression; hits give high values. fold change at 12.5 µM. 190,000 tested, 1.6% active; in the data active = fold change above about 3.3
# FLuc inhib CS – Photinus pyralis luciferase inhibition counter-screen | P08659 | ATPLite firefly luciferase biochemical luminescence, 10 min | inhibition, % at 10 µM | 200,000 tested, 1.5% active | AID 1006;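 active = inhibition above about 50% when tested at 10 µM, limit read from the data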
# An asterisk follows results filed as active; · = no result shown. The list is not random: actives were taken first. Their share in the collection is about 3.5%.
SMILES,Pf gamet viab,FLuc stim CS,APP 5'UTR act,STAT1 act,NF-kB expr up,FLuc inhib CS
COc1ccc(NC(=O)c2c(Cl)nc3ccccn23)cc1,-3.8,0.9,45.4,133.9*,1.01,10.9
O=C(Nc1ccc(N2CCCC2)cc1)c1ccccc1F,·,0.3,136.9*,148.9*,1.87,71.1*
Cc1cc(C)nc(NS(=O)(=O)c2ccc(NC(=O)CN3C(=O)c4ccccc4C3=O)cc2)n1,5.0,1.1,·,106.4,1.33,-10.4
Cc1ccccc1SCCNC(=O)CCc1ccccc1,·,1,2.4,148.7*,1.46,-4.3
CCN(CC)c1ccc(NC(=S)NC(=O)c2ccco2)cc1,-38.2,0.9,96.8,142.2*,1.63,8.1
Clc1ccccc1OCc1nnc(-c2ccccc2Br)o1,0.7,1,95.3,137.2*,3.08,3.4
CN(C)C(=O)COC(=O)c1ccccc1Nc1ccc(SC(F)F)cc1,-14.7,1,19.1,130.7*,2.53,-2.9
CC(C)Cc1nnc(NC(=O)Nc2ccccc2)s1,-6.1,1,76.7,146.6*,2.6,4.2
O=C(Cc1ccccc1)Nc1ccc(N2CCCCC2)cc1,3.0,0.3,184.8*,130.3*,4.93*,72.6*
Cc1ccc(C(=O)O/N=C(\N)c2cccnc2)cc1[N+](=O)[O-],-17.7,0.3,46.8,127.6,1.84,74.6*
ClC1(Cl)CC1CSc1nc2ccccc2[nH]1 (configuration not stated),-18.9,0.9,42.8,113.5,2.21,7.6
COC(=O)c1ccc(CSc2nc(N)cc(N)n2)cc1,·,0.8,18.6,105.0,1.38,21.5
CCN(CC)c1ccc(NC(=S)NC(=O)c2cccs2)cc1,-13.7,1,97.2,134.5*,1.87,3.6
Nc1ccc(C(=O)Nc2ccco2)cc1,·,1,13.0,107.7,1.44,2.0
COCCNC(=O)C(NC(=O)C1CCCCC1)C12CC3CC(CC(C3)C1)C2 (configuration not stated),·,1,8.5,94.9,1.15,-0.7
Cc1ccc2nc(-c3ccc(NC(=O)CN4CCN(c5ccccn5)CC4)cc3)sc2c1,-2.0,·,·,·,·,·
Cc1ccc(NC(=O)N2CCc3ccccc32)cc1,·,0.1,170.0*,89.7,8.12*,89.5*
COc1ccc(-c2noc(CSc3ccccc3)n2)cc1OC,·,1,54.1,129.7*,2.27,0.2
Cc1ccc(S(=O)(=O)/N=C(/NC(=S)Nc2ccccc2)c2ccccc2)cc1,·,0.9,143.5*,150.4*,5.97*,8.2
Cc1ccc(C)c(NC(=O)c2cc3ccccn3n2)c1,·,0.6,124.6,134.5*,3.05,38.5
O=c1[nH]c2ccccc2nc1/C=C/c1ccc(O)cc1,-9.4,0.5,80.7,138.5*,1.03,53.5*
CCOc1cc(CNc2ccc(N(C)C)cc2)cc(Br)c1OCC(=O)NC(C)(C)C,·,1,104.8,144.8*,0.44,-3.6
O=C(c1ccccc1)c1ccc(Oc2ccc(C(=O)O)c(C(=O)O)c2)cc1,4.2,·,·,·,·,·
Oc1ccc(NC(=S)N=Nc2c(O)[nH]c3ccccc23)cc1,-26.0,1,38.5,144.6*,0.71,-4.4
N/C(=N\OC(=O)c1ccc(Cl)c([N+](=O)[O-])c1)c1ccccn1,7.3,0.7,25.0,98.7,1.79,26.0
SMILES,Pf gamet viab,FLuc stim CS,APP 5'UTR act,STAT1 act,NF-kB expr up,FLuc inhib CS
Brc1ccc(-c2ncc(-c3ccccc3)cn2)cc1,·,0.7,30.6,139.2*,5.68*,32.4
CCCC1CC(CCc2ccccc2)OS(=O)(=O)N1 (configuration not stated),-3.9,·,·,·,·,·
Cc1ccc(S(=O)(=O)[N-]c2nc3ccccc3nc2-[n+]2cc(C)cc(C)c2)cc1,16.0,·,·,·,·,·
CCOC(=O)Nc1sc2c(c1C#N)CCC(C)C2 (configuration not stated),·,1,91.9,132.4*,3.93*,2.2
CCc1cc2cc3c(cc2nc1SCC(=O)Nc1nnc(C)s1)OCCO3,·,1,0.5,100.1,0.94,-1.6
Clc1cccc(Cl)c1CO/N=C/c1c(-c2ccccc2)nc2n1CCS2,-2.1,1.1,11.9,98.1,1,-6.9
Cc1ccc2[nH]c3c(c2c1)CCC3=O,·,1,7.3,102.2,1.23,-2.5
CC1CCN(C(=O)COC(=O)c2n[nH]c3ccccc23)CC1,·,0.5,67.0,124.7,2.45,54.7*
COc1ccc(/C=N/NC(=O)c2cccc(NC(=O)c3ccccc3)c2)c(C(=O)O)c1OC,-12.4,1,25.2,108.1,1.23,-1.9
O=[N+]([O-])c1ccc(Cc2nnc(-c3ccc(F)cc3)o2)cc1,-5.0,1.1,91.8,113.5,2,-9.1
Cc1nn(C)c(C(=O)N/N=C/c2ccc(Br)cc2)c1Cl,-7.3,1,2.6,96.6,1.08,-1.8
COc1cccc(NC(=O)c2cccc(OC)c2OC)c1,·,0.7,57.1,136.1*,2.66,26.9
Cc1ccc(NC(=O)N2CCCC2)cc1Cl,-22.7,0.9,31.1,117.4,1.4,6.7
O=c1c2ccccc2oc2nc(-c3ccco3)n(Cc3ccccc3)c(=O)c12,·,1,-1.4,107.0,1,0.0
Cc1cc(C(=O)COC(=O)c2ccc([N+](=O)[O-])o2)c(C)n1CC1CCCO1 (configuration not stated),10.6,0.6,3.3,89.3,0.41,39.7
NC(=O)c1c(NC(=O)c2cnccn2)sc2c1CCCC2,-15.4,0.7,94.0,134.7*,1.55,33.8
Cc1ccc(C(=O)OCC(=O)c2ccc(Cl)s2)s1,·,0.6,-1.5,130.6*,2.15,41.1
O=C(N/N=C1\CCc2ccccc21)c1ccncc1,-7.6,0.9,54.9,129.7*,1.3,13.0
CC(C)(C)C(=O)Nc1ccc(-c2cn3ccsc3n2)cc1,16.1,0,158.1*,71.8,3.33*,95.6*
Cc1ccnc(N2C(=O)c3cccc4c([N+](=O)[O-])ccc(c34)C2=O)c1,·,1,-36.9,89.0,4.7*,-2.8
COc1cc(OC)cc(-c2nc3ccccc3c(=O)o2)c1,·,0.9,8.0,100.4,1.16,8.3
Cc1ccc(O)c(C2=Nc3ccccc3C2(C)C)c1,·,0.9,26.7,146.6*,1.12,10.4
Cc1ccccc1-c1noc(-c2cccs2)n1,·,0.9,50.1,142.7*,2.26,13.7
COc1ccc2c(c1)sc1nc(-c3ccccc3)cn12,7.8,0,-86.5,34.5,0.63,96.7*
O=C(Nc1nnc(CCc2ccccc2)s1)c1cccs1,·,1,5.6,118.6,1.37,-3.3
SMILES,Pf gamet viab,FLuc stim CS,APP 5'UTR act,STAT1 act,NF-kB expr up,FLuc inhib CS
COc1ccc(/C=C/c2noc(-c3ccccc3O)n2)cc1,7.5,0.5,71.2,100.3,1,54.0*
Nc1nnn(CC(=O)N/N=C/c2cn[nH]c2-c2ccccc2)n1,-3.5,·,·,·,·,·
CC(C)CCNC(=O)c1c(CSc2ccccc2)noc1C(=O)NCc1ccccc1,-18.6,·,·,·,·,·
NC(=O)c1c(NC(=S)Nc2ccc(F)cc2)sc2c1CCCC2,-13.1,1,13.9,113.7,1.52,-4.9
CCN1CCCc2cc(CN(CCN3CCOCC3)C(=S)Nc3ccc(C)cc3)ccc21,3.1,1.1,11.6,100.2,1.12,-8.1
N/C(Cc1ccc([N+](=O)[O-])cc1)=N\OC(=O)CC1CCCCC1,59.1*,1,3.5,97.3,1.07,-2.9
